Experiment [1] deals with T1, Proprotein convertase subtilisin/kexin type 6 (Homo sapiens, UniProt P29122).
T1 sequence (P29122 whole entry): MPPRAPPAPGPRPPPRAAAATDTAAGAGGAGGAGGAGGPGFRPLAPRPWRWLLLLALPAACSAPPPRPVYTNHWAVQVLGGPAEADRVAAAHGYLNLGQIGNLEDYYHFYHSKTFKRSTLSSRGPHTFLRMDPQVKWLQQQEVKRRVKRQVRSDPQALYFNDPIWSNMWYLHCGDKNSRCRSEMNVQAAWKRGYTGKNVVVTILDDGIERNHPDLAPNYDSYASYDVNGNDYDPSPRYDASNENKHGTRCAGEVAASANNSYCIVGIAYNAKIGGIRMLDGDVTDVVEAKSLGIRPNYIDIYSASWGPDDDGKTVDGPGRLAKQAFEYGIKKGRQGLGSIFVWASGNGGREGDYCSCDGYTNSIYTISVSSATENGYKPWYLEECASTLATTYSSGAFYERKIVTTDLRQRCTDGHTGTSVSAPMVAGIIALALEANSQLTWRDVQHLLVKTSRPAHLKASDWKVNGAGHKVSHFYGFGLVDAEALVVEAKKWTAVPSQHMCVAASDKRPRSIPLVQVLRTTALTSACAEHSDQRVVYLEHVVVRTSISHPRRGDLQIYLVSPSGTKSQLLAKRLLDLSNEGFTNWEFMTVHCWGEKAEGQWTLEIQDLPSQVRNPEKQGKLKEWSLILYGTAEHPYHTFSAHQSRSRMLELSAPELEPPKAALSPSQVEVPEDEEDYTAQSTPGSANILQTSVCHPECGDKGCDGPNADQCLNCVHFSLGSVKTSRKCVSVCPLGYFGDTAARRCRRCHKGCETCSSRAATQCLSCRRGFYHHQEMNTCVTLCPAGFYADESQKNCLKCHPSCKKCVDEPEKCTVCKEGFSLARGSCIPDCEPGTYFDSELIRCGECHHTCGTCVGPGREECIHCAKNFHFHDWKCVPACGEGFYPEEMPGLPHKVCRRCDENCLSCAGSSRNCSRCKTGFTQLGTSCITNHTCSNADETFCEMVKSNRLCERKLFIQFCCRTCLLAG
Nature of the experiment: Inhibition of recombinant human PACE4 expressed in drosophila S2 cells using pyrGlu-Arg-Thr-Lys-Arg-7-amido-4-methylcoumarin as substrate after 60 mins by spectrofluorometry method. It counts as cell-based. A digest of the protocol:
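Human recombinant purified PACE4 at 2 units/100 µL (20.18 nM), in 20 mM BisTris pH 6.5, 1 mM CaCl2, 1.8 mg/mL BSA. Substrate 100 µM, KM 4.035 µM. Inhibitor 1 nM to 10 µM; 60 min at 37°C. Fluorescence ex 370 / em 460 nm. Ki by Morrison tight-binding equation; three independent experiments, mean ± SD.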

Experiment [2] has as its target Furin (Homo sapiens, UniProt P09958). Put plainly: Inhibition of recombinant human furin expressed in drosophila S2 cells using pyrGlu-Arg-Thr-Lys-Arg-7-amido-4-methylcoumarin as substrate after 60 mins by spectrofluorometry method. It counts as cell-based. The procedure, abridged: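 Human recombinant purified furin at 2 units/100 µL (0.54 nM), in 100 mM HEPES pH 7.5, 1 mM CaCl2, 1 mM β-mercaptoethanol, 1.8 mg/mL BSA. His-containing peptides run instead in 20 mM BisTris pH 6.5 with the same additives. Substrate 100 µM, KM 5.04 µM. Inhibitor 1 nM to 10 µM; 60 min at 37°C. Fluorescence ex 370 / em 460 nm. Ki by Morrison equation; triplicate experiments, mean ± SD.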

The species named for experiment [3] is Homo sapiens. Put plainly: Selectivity index, ratio of Ki for recombinant human furin expressed in drosophila S2 cells to Ki for recombinant human PACE4 expressed in drosophila S2 cells. It counts as cell-based. A digest of the protocol: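 Ratio Ki(furin)/Ki(PACE4). […] PACE4 buffer was BisTris pH 6.5; furin buffer was HEPES pH 7.5, or BisTris pH 6.5 for His peptides. Ki fitted by Morrison equation from three independent experiments.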

Experiment [4] concerns DU-145. Put plainly: Antiproliferative activity against human DU145 cells assessed as reduction in metabolic activity at 25 to 100 uM after 72 hrs by MTT assay. Format: functional, cell-based. The procedure, abridged: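 First-pass MTT screen of each library peptide on DU145 cells (RPMI 1640, 5% FBS, 1500 cells/well, poly-L-lysine plates). Peptides added 24 h after seeding at 25, 50 and 100 µM in fresh serum medium for 72 h. MTT 1 mg/mL for 4 h; 2-propanol HCl solubilisation. Activity normalised to water vehicle. Mean ± SEM of at least two independent experiments.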
(In general: Tetrazolium assays rely on reduction of a dye to a coloured formazan, in cell work by metabolically active cells.)

Calls of active or inactive are those of the source. How the calls were made is not given here. Peptide text beside a SMILES is read from it. * marks the point of attachment. NH(4-amidinobenzyl) = N=C(N)c1ccc(CN*)cc1

Furin, sequence (P09958 whole entry): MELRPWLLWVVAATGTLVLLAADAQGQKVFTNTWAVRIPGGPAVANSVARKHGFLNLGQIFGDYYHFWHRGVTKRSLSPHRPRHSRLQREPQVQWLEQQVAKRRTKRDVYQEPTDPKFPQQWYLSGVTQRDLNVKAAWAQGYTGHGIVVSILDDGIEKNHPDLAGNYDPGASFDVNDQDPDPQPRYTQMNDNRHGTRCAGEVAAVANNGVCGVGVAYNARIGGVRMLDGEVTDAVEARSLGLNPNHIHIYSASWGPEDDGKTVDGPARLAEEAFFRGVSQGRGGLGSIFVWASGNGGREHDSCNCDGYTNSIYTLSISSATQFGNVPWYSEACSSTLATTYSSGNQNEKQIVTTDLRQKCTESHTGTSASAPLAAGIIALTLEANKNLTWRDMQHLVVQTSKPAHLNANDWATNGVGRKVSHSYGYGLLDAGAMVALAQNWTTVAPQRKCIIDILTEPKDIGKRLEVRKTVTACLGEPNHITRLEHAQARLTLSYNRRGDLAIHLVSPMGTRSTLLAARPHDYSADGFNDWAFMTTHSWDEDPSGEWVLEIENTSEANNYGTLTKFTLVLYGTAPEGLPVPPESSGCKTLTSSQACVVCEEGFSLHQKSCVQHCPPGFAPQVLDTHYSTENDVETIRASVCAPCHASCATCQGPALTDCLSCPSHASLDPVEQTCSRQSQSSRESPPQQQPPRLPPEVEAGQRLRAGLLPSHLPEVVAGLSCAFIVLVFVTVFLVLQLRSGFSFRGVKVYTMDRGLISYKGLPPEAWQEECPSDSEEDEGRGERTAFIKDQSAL

`CC(=O)N[C@@H](CC(C)C)C(=O)N[C@@H](CC(C)C)C(=O)N[C@@H](CC(C)C)C(=O)N[C@H](C(=O)N[C@@H](CCCNC(=N)N)C(=O)N[C@H](C(=O)N[C@@H](CCCCN)C(=O)NCc1ccc(C(=N)N)cc1)C(C)C)[C@@H](C)O` (Ac-LLLTRVK-{NH(4-amidinobenzyl)}): the Ki (as a rule, the dissociation constant of the complex between target and ligand, obtained from inhibition or displacement) in experiment [1] is 2.8 nM; in experiment [2], 4.5 nM. Besides, the Ratio Ki in experiment [3] was 1.6. Further, in experiment [4], the outcome was inactive.

Consider `CC(=O)N[C@@H](CC(C)C)C(=O)N[C@@H](CC(C)C)C(=O)N[C@@H](CCCNC(=N)N)C(=O)N[C@@H](CC(C)C)C(=O)N[C@@H](CCCNC(=N)N)C(=O)N[C@H](C(=O)N[C@@H](CCCCN)C(=O)NCc1ccc(C(=N)N)cc1)C(C)C` (Ac-LLRLRVK-{NH(4-amidinobenzyl)}), for which the figures for the Ki in experiment [1] and in experiment [2] were 0.9 nM and 0.5 nM, respectively. The Ratio Ki in experiment [3] came to 0.6. Moreover, the result in experiment [4] was inactive.

As to `CC(=O)N[C@@H](CC(C)C)C(=O)N[C@@H](CC(C)C)C(=O)N[C@@H](CCC(=O)O)C(=O)N[C@@H](CC(C)C)C(=O)N[C@@H](CCCNC(=N)N)C(=O)N[C@H](C(=O)N[C@@H](CCCCN)C(=O)NCc1ccc(C(=N)N)cc1)C(C)C` (Ac-LLELRVK-{NH(4-amidinobenzyl)}), the Ki was 60 nM in experiment [1] and 50 nM in experiment [2]. For the same compound, in experiment [3], the Ratio Ki was 0.8. The result in experiment [4] was inactive.

For `CC(=O)NCC(=O)N[C@@H](CC(C)C)C(=O)N[C@@H](CC(C)C)C(=O)N[C@@H](CC(C)C)C(=O)N[C@@H](CCCNC(=N)N)C(=O)N[C@H](C(=O)N[C@@H](CCCCN)C(=O)NCc1ccc(C(=N)N)cc1)C(C)C` (Ac-GLLLRVK-{NH(4-amidinobenzyl)}), the Ki in experiment [1] and in experiment [2] was 3 nM throughout. The Ratio Ki in experiment [3] stood at 1. Further, in experiment [4], the outcome was inactive.

`CC(=O)N[C@@H](CC(C)C)C(=O)N[C@@H](CCC(N)=O)C(=O)N[C@@H](CC(C)C)C(=O)N[C@@H](CC(C)C)C(=O)N[C@@H](CCCNC(=N)N)C(=O)N[C@H](C(=O)N[C@@H](CCCCN)C(=O)NCc1ccc(C(=N)N)cc1)C(C)C` (Ac-LQLLRVK-{NH(4-amidinobenzyl)}): the Ki in experiment [1] turned out to be 3 nM; in experiment [2], 2.3 nM. Also, the Ratio Ki in experiment [3] amounted to 0.8. Besides, the outcome in experiment [4] was inactive.

As for `CC(=O)N[C@@H](CC(C)C)C(=O)N[C@@H](CC(=O)O)C(=O)N[C@@H](CC(C)C)C(=O)N[C@@H](CC(C)C)C(=O)N[C@@H](CCCNC(=N)N)C(=O)N[C@H](C(=O)N[C@@H](CCCCN)C(=O)NCc1ccc(C(=N)N)cc1)C(C)C` (Ac-LDLLRVK-{NH(4-amidinobenzyl)}), the Ki in experiment [1] worked out at 80 nM; in experiment [2], 50 nM. For the same compound, the Ratio Ki in experiment [3] worked out at 0.6. For the same compound, the outcome in experiment [4] was inactive.

On to `CC(=O)N[C@@H](CC(C)C)C(=O)N1CCC[C@H]1C(=O)N[C@@H](CC(C)C)C(=O)N[C@@H](CC(C)C)C(=O)N[C@@H](CCCNC(=N)N)C(=O)N[C@H](C(=O)N[C@@H](CCCCN)C(=O)NCc1ccc(C(=N)N)cc1)C(C)C` (Ac-LPLLRVK-{NH(4-amidinobenzyl)}), for which the results for the Ki in experiment [1] and in experiment [2] were 1 nM and 1.5 nM, respectively. Also, the Ratio Ki in experiment [3] is 1.5. In experiment [4], the result was inactive.

`CC(=O)N[C@@H](CC(C)C)C(=O)N[C@@H](CO)C(=O)N[C@@H](CC(C)C)C(=O)N[C@@H](CC(C)C)C(=O)N[C@@H](CCCNC(=N)N)C(=O)N[C@H](C(=O)N[C@@H](CCCCN)C(=O)NCc1ccc(C(=N)N)cc1)C(C)C` (Ac-LSLLRVK-{NH(4-amidinobenzyl)}): the Ki in experiment [1] is 2 nM; in experiment [2], 2.6 nM. The Ratio Ki in experiment [3] turned out to be 1.3. In addition, the result in experiment [4] was inactive.

Take `CC(=O)N[C@@H](CC(C)C)C(=O)N[C@@H](CC(C)C)C(=O)N[C@@H](CC(C)C)C(=O)N[C@@H](C)C(=O)N[C@@H](CCCNC(=N)N)C(=O)N[C@H](C(=O)N[C@@H](CCCCN)C(=O)NCc1ccc(C(=N)N)cc1)C(C)C` (Ac-LLLARVK-{NH(4-amidinobenzyl)}): the Ki is 4 nM in experiment [1] and 5 nM in experiment [2]. Further, the Ratio Ki in experiment [3] amounted to 1.3. In addition, in experiment [4], the outcome was inactive.

In the case of `CC(=O)N[C@@H](CC(C)C)C(=O)N[C@@H](CC(C)C)C(=O)N[C@@H](CC(=O)O)C(=O)N[C@@H](CC(C)C)C(=O)N[C@@H](CCCNC(=N)N)C(=O)N[C@H](C(=O)N[C@@H](CCCCN)C(=O)NCc1ccc(C(=N)N)cc1)C(C)C` (Ac-LLDLRVK-{NH(4-amidinobenzyl)}), the Ki in experiment [1] and in experiment [2] was 140 nM throughout. Also, in experiment [3], the Ratio Ki was 1. The result in experiment [4] was inactive.

`CC(=O)N[C@@H](CC(C)C)C(=O)N[C@@H](CC(C)C)C(=O)N[C@@H](C)C(=O)N[C@@H](CC(C)C)C(=O)N[C@@H](CCCNC(=N)N)C(=O)N[C@H](C(=O)N[C@@H](CCCCN)C(=O)NCc1ccc(C(=N)N)cc1)C(C)C` (Ac-LLALRVK-{NH(4-amidinobenzyl)}): the inhibition constant Ki in experiment [1] was determined as 30 nM; in experiment [2], 11 nM. In addition, in experiment [3], the Ratio Ki turned out to be 0.4. Also, the outcome in experiment [4] was inactive.

Take `CSCC[C@H](NC(=O)[C@H](CC(C)C)NC(C)=O)C(=O)N[C@@H](CC(C)C)C(=O)N[C@@H](CC(C)C)C(=O)N[C@@H](CCCNC(=N)N)C(=O)N[C@H](C(=O)N[C@@H](CCCCN)C(=O)NCc1ccc(C(=N)N)cc1)C(C)C` (Ac-LMLLRVK-{NH(4-amidinobenzyl)}): the Ki in experiment [1] was 5 nM; in experiment [2] it was 3 nM. In experiment [3], the Ratio Ki stood at 0.6. Besides, in experiment [4], the outcome was inactive.

Take `CC(=O)N[C@@H](CC(C)C)C(=O)N[C@@H](CC(C)C)C(=O)N[C@@H](CC(C)C)C(=O)N[C@@H](Cc1c[nH]c2ccccc12)C(=O)N[C@@H](CCCNC(=N)N)C(=O)N[C@H](C(=O)N[C@@H](CCCCN)C(=O)NCc1ccc(C(=N)N)cc1)C(C)C` (Ac-LLLWRVK-{NH(4-amidinobenzyl)}): the Ki in experiment [1] was found to be 2.8 nM; in experiment [2], 8 nM. Moreover, the Ratio Ki in experiment [3] was determined as 2.9. The outcome in experiment [4] was inactive.

As to `CSCC[C@H](NC(=O)[C@H](CC(C)C)NC(=O)[C@H](CC(C)C)NC(=O)[C@H](CC(C)C)NC(C)=O)C(=O)N[C@@H](CCCNC(=N)N)C(=O)N[C@H](C(=O)N[C@@H](CCCCN)C(=O)NCc1ccc(C(=N)N)cc1)C(C)C` (Ac-LLLMRVK-{NH(4-amidinobenzyl)}), the results for the Ki in experiment [1] and in experiment [2] were 3.7 nM and 3.4 nM, respectively. For the same compound, the Ratio Ki in experiment [3] was 0.9. Moreover, the result in experiment [4] was inactive.

With `CC(=O)N[C@@H](CC(C)C)C(=O)N[C@@H](CC(C)C)C(=O)N1CCC[C@H]1C(=O)N[C@@H](CC(C)C)C(=O)N[C@@H](CCCNC(=N)N)C(=O)N[C@H](C(=O)N[C@@H](CCCCN)C(=O)NCc1ccc(C(=N)N)cc1)C(C)C` (Ac-LLPLRVK-{NH(4-amidinobenzyl)}), the results for the Ki in experiment [1] and in experiment [2] were 4 nM and 1.4 nM, respectively. For the same compound, the Ratio Ki in experiment [3] amounted to 0.4. Besides, the outcome in experiment [4] was inactive.

The values above are taken from ChEMBL document CHEMBL4049407, “Positional Scanning Identifies the Molecular Determinants of a High Affinity Multi-Leucine Inhibitor for Furin and PACE4” (J Med Chem, 2017).
